What was measured:
Type in all cases: functional
[1] = Growth inhibition of human NCI-H23 cells at 10 uM after 48 hrs by SRB assay relative to control; settings: NCI-H23, 48 h, read-out: GI
Summary of the method: (§1)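 NCI 60-cell-line panel, nine tumor subpanels; compounds tested at a single dose of 10 μM in the primary screen.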

[2] = Growth inhibition of human NCI-H460 cells at 10 uM after 48 hrs by SRB assay relative to control; settings: NCI-H460, 48 h, read-out: GI; summary of the method: as §1
[3] = Growth inhibition of human UO31 cells at 10 uM after 48 hrs by SRB assay relative to control; settings: UO-31, 48 h, read-out: GI
Summary of the method: (§2)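 Primary screen across the full NCI 60 human tumour cell line panel, which covers nine tumour subpanels. A single dose of 10 μM was applied to each line, and growth was recorded for each cell line.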

[4] = Growth inhibition of human HCT116 cells at 10 uM after 48 hrs by SRB assay relative to control; settings: HCT-116, 48 h, read-out: GI; summary of the method: as §1
[5] = Growth inhibition of human K562 cells at 10 uM after 48 hrs by SRB assay relative to control; settings: K562, 48 h, read-out: GI; summary of the method: as §1
[6] = Growth inhibition of human OVCAR5 cells at 10 uM after 48 hrs by SRB assay relative to control; settings: OVCAR-5, 48 h, read-out: GI; summary of the method: as §1
[7] = Growth inhibition of human MOLT4 cells at 10 uM after 48 hrs by SRB assay relative to control; settings: MOLT-4, 48 h, read-out: GI; summary of the method: as §1
[8] = Growth inhibition of human U251 cells at 10 uM after 48 hrs by SRB assay relative to control; settings: U-251, 48 h, read-out: GI; summary of the method: as §2
[9] = Growth inhibition of human T47D cells at 10 uM after 48 hrs by SRB assay relative to control; settings: read-out: GI; summary of the method: as §2
[10] = Growth inhibition of human HL-60(TB) cells at 10 uM after 48 hrs by SRB assay relative to control; settings: HL-60, 48 h, read-out: GI
Summary of the method: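 NCI disease-oriented human tumour cell line screen: primary single-dose assay at 10 μM across the full 60-cell-line panel spanning nine tumour subpanels.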

[11] = Growth inhibition of human SK-MEL-2 cells at 10 uM after 48 hrs by SRB assay relative to control; settings: SK-MEL-2, 48 h, read-out: GI; summary of the method: as §2
[12] = Growth inhibition of human HOP92 cells at 10 uM after 48 hrs by SRB assay relative to control; settings: HOP-92, 48 h, read-out: GI; summary of the method: as §1
[13] = Growth inhibition of human Caki1 cells at 10 uM after 48 hrs by SRB assay relative to control; settings: CAKI-1, 48 h, read-out: GI; summary of the method: as §1
[14] = Growth inhibition of human SN12C cells at 10 uM after 48 hrs by SRB assay relative to control; settings: read-out: GI; summary of the method: as §2
[15] = Growth inhibition of human HT-29 cells at 10 uM after 48 hrs by SRB assay relative to control; settings: HT-29, 48 h, read-out: GI; summary of the method: as §1
[16] = Growth inhibition of human MDA-MB-231 cells at 10 uM after 48 hrs by SRB assay relative to control; settings: MDA-MB-231, 48 h, read-out: GI; summary of the method: as §1
[17] = Growth inhibition of human NCI/ADR-RES cells at 10 uM after 48 hrs by SRB assay relative to control; settings: read-out: GI; summary of the method: as §1
[18] = Growth inhibition of human OVCAR8 cells at 10 uM after 48 hrs by SRB assay relative to control; settings: OVCAR-8, 48 h, read-out: GI; summary of the method: as §1
[19] = Growth inhibition of human HOP62 cells at 10 uM after 48 hrs by SRB assay relative to control; settings: HOP-62, 48 h, read-out: GI; summary of the method: as §1
[20] = Growth inhibition of human RXF393 cells at 10 uM after 48 hrs by SRB assay relative to control; settings: RXF 393, 48 h, read-out: GI; summary of the method: as §1
[21] = Growth inhibition of human A549 cells at 10 uM after 48 hrs by SRB assay relative to control; settings: A549, 48 h, read-out: GI; summary of the method: as §1
[22] = Growth inhibition of human BT549 cells at 10 uM after 48 hrs by SRB assay relative to control; settings: BT-549, 48 h, read-out: GI; summary of the method: as §1
[23] = Growth inhibition of human Hs 578T cells at 10 uM after 48 hrs by SRB assay relative to control; settings: read-out: GI; summary of the method: as §1
[24] = Growth inhibition of human SK-MEL-28 cells at 10 uM after 48 hrs by SRB assay relative to control; settings: SK-MEL-28, 48 h, read-out: GI; summary of the method: as §2
[25] = Growth inhibition of human 786-0 cells at 10 uM after 48 hrs by SRB assay relative to control; settings: 786-0, 48 h, read-out: GI; summary of the method: as §1
[26] = Growth inhibition of human UACC62 cells at 10 uM after 48 hrs by SRB assay relative to control; settings: UACC-62, 48 h, read-out: GI; summary of the method: as §2
[27] = Growth inhibition of human SF539 cells at 10 uM after 48 hrs by SRB assay relative to control; settings: SF-539, 48 h, read-out: GI; summary of the method: as §1
[28] = Growth inhibition of human LOXIMVI cells at 10 uM after 48 hrs by SRB assay relative to control; settings: LOX IMVI, read-out: GI; summary of the method: as §1

Row | SMILES | inhibition of growth at 10 µM [1] [%] | inhibition of growth at 10 µM [2] [%] | inhibition of growth at 10 µM [3] [%] | inhibition of growth at 10 µM [4] [%] | inhibition of growth at 10 µM [5] [%] | inhibition of growth at 10 µM [6] [%] | inhibition of growth at 10 µM [7] [%] | inhibition of growth at 10 µM [8] [%] | inhibition of growth at 10 µM [9] [%] | inhibition of growth at 10 µM [11] [%] | inhibition of growth at 10 µM [12] [%] | inhibition of growth at 10 µM [13] [%] | inhibition of growth at 10 µM [14] [%] | inhibition of growth at 10 µM [15] [%] | inhibition of growth at 10 µM [16] [%] | inhibition of growth at 10 µM [17] [%] | inhibition of growth at 10 µM [18] [%] | inhibition of growth at 10 µM [19] [%] | inhibition of growth at 10 µM [20] [%] | inhibition of growth at 10 µM [21] [%] | further results
1 | COc1ccc(CSc2nc3cc(OC)c(OC)cc3c(=O)n2-c2ccc(OC)cc2OC)cc1 | 21.7 | < 10 | 44.6 | 37.2 | 12.9 | < 10 | 20.6 | < 10 | 24.4 | < 10 | 24.5 | 31.3 | < 10 | 12 | 24.6 | 20.5 | 10.8 | < 10 | 24.5 | 19.2 | inhibition of growth at 10 µM [10]: < 10%; inhibition of growth at 10 µM [22]: < 10%; inhibition of growth at 10 µM [23]: 13.3%; inhibition of growth at 10 µM [24]: < 10%; inhibition of growth at 10 µM [25]: < 10%; inhibition of growth at 10 µM [26]: 19.8%; inhibition of growth at 10 µM [27]: < 10%; inhibition of growth at 10 µM [28]: 16.6%
2 | COc1cc(CSc2nc3ccc(Cl)cc3c(=O)n2-c2ccccc2)cc(OC)c1OC | 21 | < 10 | 52.2 | 38.2 | 61.8 | 15.4 | 30.3 | 11.4 | 29.1 | 22.5 | 11.1 | 26.1 | 24 | 33 | 37 | 24.5 | 15.7 | 28 | 31.1 | 26.1 | inhibition of growth at 10 µM [10]: < 10%; inhibition of growth at 10 µM [22]: < 10%; inhibition of growth at 10 µM [23]: < 10%; inhibition of growth at 10 µM [24]: < 10%; inhibition of growth at 10 µM [25]: 10.7%; inhibition of growth at 10 µM [26]: 35.9%; inhibition of growth at 10 µM [27]: 21.1%; inhibition of growth at 10 µM [28]: 20.7%
3 | COc1ccc(-n2c(SCc3cc(OC)c(OC)c(OC)c3)nc3ccc(Cl)cc3c2=O)cc1 | 20.2 | 10.3 | 52.1 | 33.3 | 28.6 | 10.5 | 27.6 | < 10 | 23.9 | < 10 | 42.9 | 33 | 18.3 | 17 | 36.8 | 10.7 | 13.7 | < 10 | 25.9 | 20.2 | inhibition of growth at 10 µM [10]: < 10%; inhibition of growth at 10 µM [22]: < 10%; inhibition of growth at 10 µM [23]: 13.9%; inhibition of growth at 10 µM [24]: < 10%; inhibition of growth at 10 µM [25]: < 10%; inhibition of growth at 10 µM [26]: 33.9%; inhibition of growth at 10 µM [27]: 12.7%; inhibition of growth at 10 µM [28]: 18%
4 | COc1cc2nc(SCc3cc(OC)c(OC)c(OC)c3)n(-c3ccccc3OC)c(=O)c2cc1OC | 20.1 | 16.6 | 63.7 | 12 | 72.7 | 11 | 53.2 | 13.2 | 11.4 | < 10 | 34.2 | 57.1 | < 10 | 33.4 | 22.6 | 37.1 | 15.4 | < 10 | 22 | 12 | inhibition of growth at 10 µM [22]: 12.5%; inhibition of growth at 10 µM [23]: 39.2%; inhibition of growth at 10 µM [24]: 21.1%; inhibition of growth at 10 µM [25]: < 10%; inhibition of growth at 10 µM [26]: 27.5%; inhibition of growth at 10 µM [27]: 10.1%; inhibition of growth at 10 µM [28]: 22.7%
